Eleven compounds from ChEMBL document CHEMBL4000160, “Wasabisides A-E, Lignan Glycosides from the Roots of Wasabia japonica” (J Nat Prod, 2016) can be followed below.

Data set [1] concerns C6. Put plainly: Induction of nerve growth factor secretion in rat C6 cells at 20 uM after 24 hrs by ELISA relative to control. The class given is functional. The essentials: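 C6 glioma cells (Korean Cell Line Bank) seeded 1 × 10^5 cells/well; after 24 h switched to serum-free DMEM with 20 μM compound for 24 h. NGF in conditioned medium quantified by ELISA, given as % of untreated control (100%). 6-Shogaol positive control; mean ± SD of three independent experiments.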

Data set [2] relates to A549. The data set can be described thus: Cytotoxicity against human A549 cells after 48 hrs by SRB assay. The class given is functional, cell-based. To be noted: A549, 48 h. The essentials: (§1)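 Human tumor lines from ATCC, maintained at Korea Research Institute of Chemical Technology; cytotoxicity determined by sulforhodamine B (SRB) method, reported as IC50.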
For data set [3], the system named is BT-549. The data set can be described thus: Cytotoxicity against human BT549 cells after 48 hrs by SRB assay. The settings on record: BT-549, 48 h. It counts as functional, cell-based. In a few lines: as §1
The nature of data set [4]: Cytotoxicity against rat C6 cells assessed as cell viability at 20 uM by MTT assay relative to control. The class given is cell-based. To be noted: read-out: Activity. The essentials: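 C6 glioma cells seeded 1 × 10^5 cells/well, treated 24 h later in serum-free DMEM with 20 μM compound for 24 h; viability by MTT assay, expressed as % of untreated control. Mean ± SD of three independent experiments.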

Data set [5] concerns SK-MEL-2. The data set can be described thus: Cytotoxicity against human SK-MEL-2 cells after 48 hrs by SRB assay. It counts as functional, cell-based. To be noted: SK-MEL-2, 48 h. The essentials: as §1
Data set [6] relates to SK-OV-3. Put plainly: Cytotoxicity against human SKOV3 cells after 48 hrs by SRB assay. It counts as functional, cell-based. The settings on record: SK-OV-3, 48 h. In a few lines:
as §1

In data set [7] the test system is BV-2. The data set can be described thus: Antineuroinflammatory activity in mouse BV2 cells assessed as inhibition of LPS-induced nitric oxide production after 24 hrs by Griess assay. To be noted: BV-2, 24 h. The class given is functional, cell-based. The essentials: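 BV2 microglia seeded at 4 × 10^4 cells/well, exposed with or without graded compound concentrations, stimulated with LPS 100 ng/mL for 24 h. Nitrite in medium measured by mixing supernatant 1:1 with Griess reagent (0.1% N-1-naphthylethylenediamine, 1% sulfanilamide, 5% phosphoric acid), absorbance read at 570 nm after 10 min against sodium nitrite standard curve. NG-monomethyl-L-arginine positive control.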

In data set [1], `COc1cc([C@H](O)[C@@H]2COC(=O)[C@H]2Cc2ccc(O[C@@H]3O[C@H](CO)[C@@H](O)[C@H](O)[C@H]3O)c(OC)c2)ccc1O` showed an Activity of 104.3%. In addition, the IC50 in data set [2] was > 10 µM; in data set [3], > 10 µM; in data set [5] it was > 10 µM; in data set [6], > 10 µM; in data set [7], > 50 µM. In addition, in data set [4], the viability at 20 µM is 102%.
In turn, `O=C(O)/C=C/c1ccc(O)cc1` [COUMARIC ACID] showed an Activity in data set [1] of 129.2%. Further, the IC50 in data set [2] was > 10 µM; in data set [3], 10 µM; in data set [5] it was > 10 µM; in data set [6], > 10 µM; in data set [7] it was > 50 µM. Moreover, the viability at 20 µM in data set [4] was determined as 198%.
In data set [1], `CCCCC/C=C/C(=O)CCc1ccc(O)c(OC)c1` [SHOGAOL] yielded an Activity of 165.7%. Moreover, the viability at 20 µM in data set [4] came out at 115%.
In the case of `O=C(O)c1ccccc1` [BENZOIC ACID], the Activity in data set [1] is 114.5%. For the same compound, the IC50 is > 10 µM in data set [2]; > 10 µM in data set [3]; > 10 µM in data set [5]; > 10 µM in data set [6]; > 50 µM in data set [7]. Besides, the viability at 20 µM in data set [4] stood at 96.4%.
Compound `COc1cc(C[C@@H]2C(=O)OC[C@H]2[C@@H](O)c2cc(OC)c(O[C@@H]3O[C@H](CO)[C@@H](O)[C@H](O)[C@H]3O)c(OC)c2)ccc1O` returned an Activity in data set [1] of 99.4%. Also, the half-inhibitory concentration (IC50) in data set [2] was > 10 µM; in data set [3], > 10 µM; in data set [5], > 10 µM; in data set [6], > 10 µM; in data set [7] it was > 50 µM. Also, the viability at 20 µM in data set [4] worked out at 102%.
In data set [1], `COc1cc(C(=O)O)cc(OC)c1O` [SYRINGIC ACID] returned an Activity of 125.5%. For the same compound, the IC50 in data set [2] is > 10 µM; in data set [3], > 10 µM; in data set [5], > 10 µM; in data set [6] it was > 10 µM; in data set [7], > 50 µM. In addition, the viability at 20 µM in data set [4] stood at 95.9%.
Regarding `COc1cc(C[C@@H]2C(=O)OC[C@H]2[C@@H](O)c2ccc(O[C@@H]3O[C@H](CO)[C@@H](O)[C@H](O)[C@H]3O)c(OC)c2)ccc1O`, the Activity in data set [1] is on record as 103.3%. The half-inhibitory concentration (IC50) is > 10 µM in data set [2]; > 10 µM in data set [3]; > 10 µM in data set [5]; > 10 µM in data set [6]; > 50 µM in data set [7]. In addition, the viability at 20 µM in data set [4] amounted to 98.2%.
In data set [1], `COc1cc(C[C@H]2C(=O)OC[C@@H]2C(=O)c2ccc(O[C@@H]3O[C@H](CO)[C@@H](O)[C@H](O)[C@H]3O)c(OC)c2)ccc1O` registered an Activity of 122.1%. Also, the IC50 in data set [2] was > 10 µM; in data set [3], > 10 µM; in data set [5] it was > 10 µM; in data set [6], > 10 µM; in data set [7] it was > 50 µM. The viability at 20 µM in data set [4] came out at 101%.
`COc1cc(C[C@@H]2C(=O)OC[C@H]2[C@@H](O[C@@H]2O[C@H](CO)[C@@H](O)[C@H](O)[C@H]2O)c2ccc(O)c(OC)c2)ccc1O`: the Activity in data set [1] is listed as 150.7%. Also, the IC50 in data set [2] was > 10 µM; in data set [3] it was > 10 µM; in data set [5] it was > 10 µM; in data set [6], > 10 µM; in data set [7], > 50 µM. In data set [4], the viability at 20 µM worked out at 100%.
Consider `CNC(=N)NCCC[C@H](N)C(=O)O` [TILARGININE], for which the 50% inhibitory concentration (IC50) in data set [7] came out at 17.6 µM.
For the compound `COc1cc(/C=C/C(=O)O)ccc1O` [FERULATE], the Activity in data set [1] turned out to be 110.7%. Further, the IC50 in data set [2] was > 10 µM; in data set [3], > 10 µM; in data set [5] it was > 10 µM; in data set [6] it was > 10 µM; in data set [7] it was > 50 µM. The viability at 20 µM in data set [4] stood at 95%.
